Tests used:
[1] = cited from earlier work
α1β1 integrin = details: reduced disulfide bonds, cysteines blocked with vinylpyridine; cited from earlier work
[2] = test system: MV3 melanoma-induced angiogenesis; assay: MV3 tumor-induced angiogenesis in quail embryonic CAM; format: in vivo, Japanese quail (Coturnix coturnix japonica); details: MV3 on quail CAM, 20 μg daily, day 12
Method in brief: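 Japanese quail eggs ethanol-cleaned, kept at 37°C without CO₂ to embryonic day 3, then opened and contents moved to 6-well plates at 37°C. Day 6: MV3 cells (1 × 10⁷/50 μl PBS) applied onto CAM; after 24 h growth, 20 μg test compound per 50 μl PBS daily. Tumors excised and weighed; remaining membrane slide-mounted, fractal dimension (Df) measured in square area opposite the tumor.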

MV3 = assay: Apoptosis in MV3 melanoma cell line; format: cell-based; details: MV3 human melanoma cell line (data not shown)
B16F10 = assay: Apoptosis in B16F10 melanoma cell line; format: cell-based; details: B16F10 mouse melanoma cell line (data not shown)
B16F10 mouse melanoma = assay: B16F10 melanoma growth in syngeneic C57BL/6 mice; format: in vivo; details: for effect on tumor growth, i.p. route: B16F10 melanoma model
Method in brief: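 Daily caliper volumes (width² × length × 0.52). Formalin-fixed paraffin 5-μm sections: anti-von Willebrand factor vessels counted in 10 high-power fields (400×) and averaged, blinded, 3 investigators; colorimetric TUNEL; S.D. from 5 animals.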

dHMVEC [3] = assay: dHMVEC proliferation assay; format: cell-based, human; details: BrdUrd, induced by 2% FBS or 50 ng/ml hrVEGF or vpVEGF, 2 μM obtustatin for VEGF
dHMVEC [4] = assay: Apoptosis assays in dHMVEC; format: cell-based, human; details: 2 μM
Method in brief: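 Primary adult dermal microvascular endothelial cells (passages 5–8, complete EBM-2). Annexin V: 2 μM test compound 16 h in complete EBM-2, cells detached, annexin V-FITC stained, two-colour flow cytometry within 1 h. Caspase 3: ±2 μM 16 h in complete medium, vincristine 50 μg/ml as positive control, lysates read by colorimetric ELISA at 450 nm. Morphology: 90% confluent cells, 2 μM 24 h, 2% paraformaldehyde-fixed, phase contrast 200×.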

[5] = format: in vivo, mouse; details: mice
[6] = format: in vivo, mouse; details: mice, Western blot, variety of time intervals

Compound	half life time [1]	change of activity against α1β1 integrin versus native obtustatin (α1β1 integrin)	tumor-induced angiogenesis, angiogenesis index as fractal dimension (Df) [2]	apoptosis induction (MV3)	apoptosis induction (B16F10)	effect on tumor growth, i.p. route (B16F10 mouse melanoma; 2.5 mg/kg i.p. (data not shown))	effect on tumor growth, i.p. route (B16F10 mouse melanoma; 5 mg/kg i.p. (data not shown))	vessel number in paraffin sections of tumor (anti-von Willebrand factor) (B16F10 mouse melanoma; B16F10 melanoma, obtustatin treated animals vs control)	TUNEL staining of endothelial cells in tumor sections (B16F10 mouse melanoma; B16F10 melanoma, obtustatin-treated animals)	body weight during multiple injections (B16F10 mouse melanoma; melanoma experiments in mice, 5 and 2.5 mg/kg i.v., multiple injections)	endothelial cell proliferation (dHMVEC [3])	caspase 8, fluorescent ELISA and Western blot (dHMVEC [4]; 2 hours)	caspase 3, colorimetric ELISA and Western blot (dHMVEC [4]; 16 hours (ELISA))	annexin V binding (early apoptosis), flow cytometry (dHMVEC [4]; 16 hours, complete EBM-2 media)	cell morphology (dHMVEC [4]; 24 hours, complete medium with 5% FBS)	behavioral signs and body weight ([5]; single i.v. doses up to 20 mg/kg, 10 days observation)	H&E sections of liver ([5]; single i.v., 10 mg/kg and 20 mg/kg groups, after 10 days)	H&E sections of spleen ([5]; single i.v., 20 mg/kg group, after 10 days)	H&E sections of brain, lung, kidney, liver and spleen ([5]; single i.v., all concentrations up to 7 mg/kg, after 10 days)	detection in blood plasma after i.p. injection [6]
O=c1[nH]cc(F)c(=O)[nH]1 [5-fluorouracil (5-FU), 5-fluorouracil]	about 100 minutes																			
Ethylpyridylated(EP)-obtustatin [EP-obtustatin]		over four orders of magnitude decreasing activity	no activity																	
obtustatin			significantly diminished	no apoptotic properties	no apoptotic properties	no effect on tumor growth	only slightly, close to no significant ratio tumor suppression	significant reduction of vessel number	positive staining of DNA strand breaks	did not show any changes in body weight	potent inhibitor of endothelial cell proliferation	appears to be activated	release of caspase 3	annexin V binds to the surface of dHMVEC	typical apoptotic morphology	did not reveal any toxic side effects	small areas of inflammations and necrotic patches in liver	significant necrotic patches in all animals	no effects	not detectable

Source: PMC2587450 (International journal of cancer. Journal international du …, 2008)
